Assay results pooled from the literature.
Target: Casein kinase II subunit alpha (CSNK2A1, Homo sapiens, UniProt P68400)

Cn1c2c(c3ccc(Cl)c(Cl)c31)C(C#N)C1(CCN(C(=O)OC(C)(C)C)CC1)NC2=O (racemic) — ΔTm (thermal stability, DSF; 10 µM): -0.1 °C
COc1cc(Nc2cnc(C#N)c(O[C@H](C)CN(C)C)n2)ncc1-c1cnn(C)c1 — remaining activity (enzyme activity, inhibitor, radiometric; 1 µM): 110%
Nc1cnc(N2CCc3cc(S(=O)(=O)Nc4c(F)cc(Cl)cc4F)cc(N4CCCC4=O)c32)nc1 — remaining binding (cell-free assay, competition with immobilised ligand; 1 µM): 100%
Cc1cnc(NC2CCOCC2)nc1-n1cnc(C(=O)NC(CN)c2cc(F)cc(Cl)c2)c1 (stereo not shown) — remaining activity (enzyme activity, inhibitor, radiometric; 1 µM): 106%
CC(C)(C)c1nc(-c2cccc(NS(=O)(=O)c3c(F)cccc3F)c2F)c(-c2ccnc(N)n2)s1 — remaining activity (enzyme activity, inhibitor, radiometric; 1 µM): 85%
C#Cc1cccc(Nc2ncnc3cc(OCCOC)c(OCCOC)cc23)c1 — remaining signal (cell-free assay; 0.5 µM): 78.9%
COc1cc2ncnc(Nc3ccc(Oc4ccccc4)cc3C)c2cc1OC — inhibition (enzyme activity, inhibitor; 1 µM): 11%
Nc1ncnc2occ(-c3ccc(NC(=O)Nc4cc(C(F)(F)F)ccc4F)cc3)c12 — remaining activity (enzyme activity, inhibitor; 20 µM): 63%
COc1cc(/C=C/C(=O)CC(=O)/C=C/c2ccc(O)c(OC)c2)ccc1O — activity vs control (enzyme activity, inhibitor; 1 µM): 106%
O=C1CCc2cc(Nc3cc(OC4CCOCC4)c([N+](=O)[O-])cc3Cl)ccc2N1 — remaining binding (cell-free assay, competition with immobilised ligand; 1 µM): 84%
Cn1c(=O)n(-c2ccc(C(C)(C)C#N)cc2)c2c3cc(-c4cnc5ccccc5c4)ccc3ncc21 — remaining activity (enzyme activity, inhibitor; 10 µM): 79%
Cn1c2c(Cl)c(Cl)ccc2c2cc[nH]c(=O)c21 — ΔTm (thermal stability, DSF; 10 µM): 1.3 °C
Cc1ccc(Nc2nccc(N(C)c3ccc4c(C)n(C)nc4c3)n2)cc1S(N)(=O)=O — inhibition (enzyme activity, inhibitor; 0.3 µM): -9%
CCC1(CC)NC(=O)c2c(c3ccc(Cl)c(Cl)c3n2C)C1C#N (stereo not shown) — ΔTm (thermal stability, DSF; 10 µM): 0 °C
CCCOc1ccc(OC)c(F)c1C(=O)c1ccc(C(=O)N[C@@H]2CNC[C@H]2NC(=O)c2ccc3[nH]ncc3c2)cc1 — remaining activity (enzyme activity, inhibitor; 10 µM): 108%
CN([C@@H]1CCc2c(CC(=O)O)c3ccccc3n2C1)S(=O)(=O)c1ccc(F)cc1 — remaining binding (cell-free assay, competition with immobilised ligand; 1 µM): 82%
O=C1Nc2ccc(Cl)cc2C1=Cc1cc(Cl)c(O)c(Cl)c1 — remaining signal (cell-free assay; 0.5 µM): 26.5%
CN([C@@H]1CCc2c(CC(=O)O)c3cc(S(C)(=O)=O)ccc3n2C1)S(=O)(=O)c1ccc(F)cc1 — remaining binding (cell-free assay, competition with immobilised ligand; 1 µM): 91%
FC(F)c1nc2ccccc2n1-c1nc(N2CCOCC2)nc(N2CCOCC2)n1 — remaining activity (enzyme activity, inhibitor; 10 µM): 54%
O=C(O)c1cc(-c2ccc(C3CCNCC3)cc2)c2ccc(-c3ccc(C(F)(F)F)cc3)cc2c1 — remaining binding (cell-free assay, competition with immobilised ligand; 1 µM): 100%
CN1CCC2(CC1)NC(=O)c1c(c3ccc(Cl)c(Cl)c3n1C)C2C#N (racemic) — ΔTm (thermal stability, DSF; 10 µM): 2.5 °C
Nc1nc(NC2CCCCC2)sc1C(=O)c1ccccc1 — remaining activity (enzyme activity, inhibitor; 10 µM): 114%
CCN(CC)CCNC(=O)c1c(C)[nH]c(/C=C2\C(=O)Nc3ccc(F)cc32)c1C — inhibition (enzyme activity, inhibitor; 10 µM): 22%
Cn1c2c(c3ccccc31)C(C#N)C(C)(C)NC2=O (stereo not shown) — ΔTm (thermal stability, DSF; 10 µM): 0.8 °C
C[C@@H]1CN(c2cc(-c3nn(C)c4ccc(OC5(C)CC5)cc34)ncn2)C[C@H](C)O1 — remaining binding (cell-free assay, competition with immobilised ligand; 1 µM): 76%
Cc1sc(C(=O)NC2COC2)cc1-n1cc(NC(=O)Nc2c(F)cccc2Cl)cn1 — remaining activity (enzyme activity, inhibitor; 10 µM): 97%
CC(C)(C)C(=O)c1sc(NC2CCCCC2)nc1N — remaining activity (enzyme activity, inhibitor; 10 µM): 118%
C[C@H](NC(=O)c1cnc2n1[C@](C)(Cc1ccc(C#N)cc1)C(=O)N2c1cc(Cl)c(F)c(Cl)c1)C(=O)NC1(c2ccccn2)CC1 — remaining binding (cell-free assay, competition with immobilised ligand; 1 µM): 81%
COc1cc(Cl)c(C(=O)N[C@@H](CN[C@H]2CC[C@@H](N)CC2)Cc2ccc(C#N)cc2)cc1-c1ccc(CN[C@H](C)c2ccc(C)cc2)o1 — remaining activity (enzyme activity, inhibitor; 1 µM): 104%
Cn1cc(Cl)c2c(Oc3c(F)cc(Nc4cc(Cl)nc(N)n4)cc3F)ccnc21 — remaining binding (cell-free assay, competition with immobilised ligand; 0.1 µM): 98%
CNC(=O)c1cc(Oc2ccc(NC(=O)Nc3ccc(Cl)c(C(F)(F)F)c3)cc2)ccn1 — remaining signal (cell-free assay; 0.5 µM): 108%
